ChEMBL document CHEMBL5329183, “Naphthylthiazoles: a class of broad-spectrum antifungals” (RSC Med Chem, 2023)

Key:
Type in all cases: ADME, organism-based
[1] = Cmax in Sprague-Dawley rat at 25 mg/kg, po administered as single dose by LC/MS/MS analysis; design: dose 25 mg/kg, route po; details: in vivo
Outline: (§1)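 Male naïve Sprague–Dawley rats (n=3) received a single 25 mg kg−1 oral gavage dose in 5% ethanol/45% PEG 400/50% water. EDTA-K2 blood was sampled over 24 h post-dose. Plasma levels were measured by LC/MS/MS after acetonitrile protein precipitation, and parameters came from two-compartment analysis.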

[2] = Plasma concentration in Sprague-Dawley rat at 25 mg/kg, po administered as single dose and measured for 18 hrs by LC/MS/MS analysis; outline: as §1
[3] = Half life in Sprague-Dawley rat at 25 mg/kg, po administered as single dose by LC/MS/MS analysis; details: in vivo; outline: as §1

Work on Cc1nc(-c2ccc3ccccc3c2)sc1-c1nnc(N[C@@H]2CCCC[C@H]2N)o1 (relative stereo) yielded a Cmax [1] of 9400 ng/mL, a concentration at 18 h [2] of 1000 ng/mL and a half-life [3] of 3.6 h.
